# Active and inactive are the calls of the source. The calls are words filed in the database; no cut-off is given here.
# Experiments:
# [1] = system: CAL-27; test: Antiproliferative activity against human CAL27 cells assessed as reduction in cell viability incubated for 72 hrs by MTT assay; type: functional, cell-based; details: CAL-27, 72 h
# Outline: (§1)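 Cells seeded overnight in 96-well plates, then exposed to increasing concentrations (compound dissolved in DMSO, diluted in medium) for the stated time. MTT (5 mg/ml in PBS) added for 15 min, formazan dissolved in DMSO, absorbance read at 544 nm minus 690 nm background. IC50 = concentration giving 50% signal decrease. At least three independent experiments in triplicate.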
# [2] = system: KYSE-510; test: Antiproliferative activity against human cisplatin resistant KYSE-510 cells assessed as reduction in cell viability incubated for 72 hrs by MTT assay; type: functional, cell-based; details: KYSE-510, 72 h; outline: as §1
# [3] = system: A2780cisR; test: Antiproliferative activity against human A2780cisR cells assessed as reduction in cell viability incubated for 24 hrs by MTT assay; type: functional, cell-based; outline: as §1
# [4] = system: A2780cisR; test: Antiproliferative activity against human A2780cisR cells assessed as reduction in cell viability incubated for 48 hrs by MTT assay; type: functional, cell-based; outline: as §1
# [5] = system: A2780cisR; test: Cell cycle arrest in human A2780cisR cells assessed as accumulation at G1 phase at 10 uM incubated for 24 hrs by propidium iodide staining based flow cytometry (reference value: 68.7%); type: functional
# Outline: (§2)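 After 24 h exposure, cells washed in ice-cold PBS. About 2 million cells fixed in cold 70% ethanol at −20 °C for at least 24 h. Stained with 0.1% Triton X-100, 200 µg/ml RNase A and 20 µg/ml propidium iodide in PBS, 15 min at 37 °C in the dark. DNA content read by flow cytometry with doublet discrimination. Medium as untreated control, paclitaxel as G2/M control. Three independent experiments.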
# [6] = system: J82; test: Cell cycle arrest in cisplatin resistant human J82 cells assessed as accumulation at G1 phase at 1 uM incubated for 24 hrs by propidium iodide staining based flow cytometry (reference value: 78.1%); type: functional; outline: as §2
# [7] = system: A2780cisR; test: Induction of apoptosis in human A2780cisR cells assessed as accumulation in subG1 phase at 1 uM incubated for 24 hrs by propidium iodide staining based flow cytometry relative to control; type: functional
# Outline: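 About 100,000 cells/well plated; after one day, treated 24 h. Cells lysed in hypotonic buffer (0.1% sodium citrate, 0.1% Triton X-100, 100 µg/ml propidium iodide) and kept overnight at 4 °C in the dark. Sub-G1 fraction measured by flow cytometry. Medium as control, cisplatin as positive control.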
# [8] = system: J82; test: Induction of apoptosis in cisplatin resistant human J82 cells assessed as depolarization of mitochondrial membrane potential incubated for 1 hr by TMRE staining based flow cytometry; type: functional, cell-based
# Outline: (§3)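 Cells seeded overnight; medium switched to FBS-free just before treatment to avoid TMRE ester cleavage. Exposure 1 h, 2 h or 24 h, then TMRE staining for 20 min. Cells trypsinized, centrifuged at 4 °C and read by flow cytometry. Medium as negative control, 20 µM CCCP as positive control. […]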
# [9] = system: A2780; test: Induction of apoptosis in human A2780 cells assessed as depolarization of mitochondrial membrane potential at 1 uM incubated for 1 hr by TMRE staining based flow cytometry; type: functional; outline: as §3
# [10] = system: A2780cisR; test: Induction of apoptosis in human A2780cisR cells assessed as depolarization of mitochondrial membrane potential at 1 uM incubated for 1 hr by TMRE staining based flow cytometry; type: functional
# Outline: (§4)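 Cells seeded overnight; complete medium swapped for FBS-free medium just before treatment to avoid TMRE ester cleavage. Exposure to PXA for 1 h, 2 h or 24 h. TMRE staining 20 min, cells collected by trypsinisation, ΔΨm read by flow cytometry. Medium served as negative control, 20 µM CCCP as positive control. Mean ± SEM reported.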
# [11] = system: A2780cisR; test: Induction of apoptosis in human A2780cisR cells assessed as depolarization of mitochondrial membrane potential at 1 uM incubated for 2 hrs by TMRE staining based flow cytometry; type: functional; outline: as §4
# [12] = system: A2780; test: Induction of apoptosis in human A2780 cells assessed as increase in intracellular calcium level at 10 to 30 uM incubated for 30 mins in presence of 1 mM extracellular calcium by fluorimetry; type: functional, cell-based
# Outline: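 Cells seeded in 96-well plates overnight, washed twice with Krebs-HEPES buffer, loaded 1 h at 37 °C in the dark with Oregon Green BAPTA-1 AM (final 3 µM) and Pluronic F-127. Buffer replaced, PXA added, fluorescence at 544 nm recorded for 30 min, with or without 1 mM extracellular Ca2+. Three experiments, mean ± SEM.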
# [13] = system: J82; test: Induction of apoptosis in human J82 cells assessed as increase in activation of caspase 3/7 at 50 uM incubated for 24 hrs by hoechst 33342 staining based fluorescence microscopy (reference value: 1.1%); type: functional
# [14] = system: A2780cisR; test: Induction of apoptosis in human A2780cisR cells assessed as decrease in cIAP expression at 5 uM incubated for 24 hrs by proteome profiler analysis; type: functional, cell-based
# Outline: (§5)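 A2780 and A2780CisR cells treated 24 h with 5 µM PXA; apoptosis-related proteins profiled with a human apoptosis antibody array following kit instructions.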
# [15] = system: A2780cisR; test: Induction of apoptosis in human A2780cisR cells assessed as decrease in claspin expression at 5 uM incubated for 24 hrs by proteome profiler analysis; type: functional, cell-based; outline: as §5
# [16] = system: A2780; test: Induction of apoptosis in human A2780 cells assessed as nuclear condensation by measuring reduced size and increased intensity of nuclei at 10 uM incubated for 24 hrs by hoechst 33342 staining based fluorescence microscopy; type: functional, cell-based
# [17] = system: A2780cisR; test: Induction of apoptosis in human A2780cisR cells assessed as depolarization of mitochondrial membrane potential after 24 hrs by TMRE staining based flow cytometry; type: functional, cell-based; outline: as §4
smiles,measurement,setting,value
CC(=O)OC[C@]12Oc3c(-c4ccc(O)c5c4O[C@@]4(COC(C)=O)C(=C(O)C[C@@H](C)[C@H]4OC(C)=O)C5=O)ccc(O)c3C(=O)C1=C(O)C[C@@H](C)[C@H]2OC(C)=O [PHOMOXANTHONE A],IC50,[1],5250 nM
same,IC50,[2],790 nM
same,IC50,[3]; read-out: IC50,1880 nM
same,IC50,[3]; read-out: pIC50 (converted),1860 nM
same,IC50,[4]; read-out: IC50,1180 nM
same,IC50,[4]; read-out: pIC50 (converted),1170 nM
same,Activity,[5],81.1%
same,Activity,[6],76.3%
same,Activity,[7],70%
same,Activity,[8],Dose-dependent effect
same,IC50,"[8]; J82, 1 h",3120 nM
same,Activity,[9],73%
same,Activity,[10],73%
same,Activity,[11],50%
same,Activity,[12],Active
same,Activity,[13],60%
same,Activity,[14],Active
same,Activity,[15],Active
same,Activity,[16],Active
same,Activity,[17],Dose-dependent effect
